# An excerpt weighted towards active compounds, which were near 1.5% of everything screened.
# GASC-1 inh: inhibitors of human GASC-1 (JMJD2C) demethylase; GST-JMJD2C(1-420) H3K9me3 demethylation, DELFIA europium; inhibition, % at 2.35 µM; Q9H3R0; hit rate 0.069% among 330,000;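 active means more than half of a compound's replicate wells show inhibition beyond 50%, single wells judged on their own value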;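 further: signal counts dimethyl H3K9 product captured on neutravidin plate; 0% = median of DMSO wells and 100% = 0.3 times that DMSO median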
# 697 NFkB inh: lowers PMA/ionomycin-induced NF-kB signal in 697 B cells. 697 B-cell NF-kB luciferase reporter, 16 h. inhibition, % at 4 µM. hit rate 0.33% among 330,000; in the data active means inhibition above about 35%
# NR2E3 ag-1: NR2E3 (human) agonism. GST-NR2E3/biotin-RetCOR TR-FRET, 1536-well. Q9Y5X4. hit rate 0.12% among 320,000. AID 2300. inhibition of corepressor binding, % at 4.78 µM;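 active means percent inhibition above the cutoff of mean plus 3 SD of all tested compounds, set per screening campaign, cut at about 20% in these data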;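 further: 0% = DMSO wells and 100% = biotin wells as full block of FRET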
# Target sequence (Q9Y5X4 whole entry, looked up): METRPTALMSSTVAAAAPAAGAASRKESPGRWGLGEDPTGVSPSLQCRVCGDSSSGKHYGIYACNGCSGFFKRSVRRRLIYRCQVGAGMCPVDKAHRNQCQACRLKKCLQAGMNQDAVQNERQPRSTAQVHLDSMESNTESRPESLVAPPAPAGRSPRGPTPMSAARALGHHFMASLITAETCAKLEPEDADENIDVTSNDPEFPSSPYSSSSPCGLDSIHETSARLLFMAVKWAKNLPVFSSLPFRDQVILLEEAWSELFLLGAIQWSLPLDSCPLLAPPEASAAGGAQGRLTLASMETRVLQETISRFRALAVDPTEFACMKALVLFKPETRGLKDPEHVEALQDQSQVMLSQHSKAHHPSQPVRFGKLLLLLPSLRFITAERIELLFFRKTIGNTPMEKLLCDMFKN
#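 System: GST-tagged NR2E3 plus biotinylated RetCOR corepressor; Amount: 1.35 nM GST-tagged NR2E3 final; Dosing: single nominal compound dose of 4.8 µM; Schedule: 5 h incubation at 4 °C; Technique: TR-FRET with europium anti-GST and streptavidin-D2, 340 nm excitation; Controls: biotin wells as high control, 0.6% DMSO wells as low control.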
# NR2E3 ag-2: activates human NR2E3 receptor | CHO-S Gal4-NCOR/VP16-NR2E3 two-hybrid, luciferase | inhibition of corepressor binding, % at 3.98 µM | hit rate 0.35% among 360,000 | AID 602229;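 active means inhibition above the mean of all tested compounds plus 3 SD, cut at about 70% in these data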;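 further: 0% = DMSO with NR2E3 transfected cells and 100% = cells lacking NR2E3 construct; higher means lower luciferase signal from less NR2E3 corepressor binding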
# Jurkat NFkB inh: lowers PMA/ionomycin-induced NF-kB signal in Jurkat cells. PMA/ionomycin-induced NF-kB luciferase reporter, luminescence. inhibition, % at 4 µM. hit rate 0.53% among 330,000. AID 435003; in the data active means inhibition above about 50%
# GalR3 antag: antagonists of human GalR3; O60755; HEK293 GalR3-CNG cAMP membrane potential fluorescence; galR3 body fused to GalR1 C-terminus; inhibition, % at 3 µM; hit rate 0.44% among 360,000;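 active means inhibition above the screen-wide average plus 3 SD, cut at about 13% in these data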;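 further: forskolin and galanin both at EC90 stimulate the cells; cAMP rise reported by CNG channel membrane potential dye signal; 0% = forskolin plus galanin with DMSO and 100% = forskolin alone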
# NR2E3 ag confirm: confirmation of human NR2E3 agonists; shares compounds with NR2E3 ag-2; CHO-S mammalian two-hybrid NR2E3-NCOR, luciferase luminescence; inhibition, % at 3.98 µM; hit rate 51% among 2,300;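 active means average inhibition above a cutoff equal to the mean inhibition of all tested compounds plus one SD, cut at about 70% in these data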;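 further: 0% = DMSO in NR2E3 cells and 100% = DMSO in cells lacking NR2E3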
# VP16 counter: GAL4-VP16 reporter inhibition in NR2E3 agonist counterscreen | shares compounds with NR2E3 ag-2 | CHO-S GAL4-VP16 luciferase reporter, luminescence | inhibition, % at 3.98 µM | hit rate 29% among 2,300 | AID 624379;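 active means mean inhibition above a cutoff equal to the average over all tested compounds plus one standard deviation, cut at about 70% in these data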;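 further: luciferase from a UAS reporter driven by GAL4-VP16 transactivation; 0% = DMSO with VP16-transfected cells and 100% = DMSO with cells lacking VP16; higher means less reporter light so more repression of VP16 activity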
# Numbers without * were called inactive; . = not tested or not shown.
SMILES,GASC-1 inh,697 NFkB inh,NR2E3 ag-1,NR2E3 ag-2,Jurkat NFkB inh,GalR3 antag,NR2E3 ag confirm,VP16 counter
CN(c1nc2ccccc2[nH]c1=O)C1CCCCC1,0,-13,2,55,0,-7,90*,73*
COc1ccc(NC(=O)CSc2ccccn2)cc1OC,7,13,2,0,6,0,.,.
Cn1c(=O)cc(SCC(=O)Nc2ccccn2)c2ccccc21,38,-11,-7,.,-18,-5,.,.
Cc1ccc(NC(=O)N2CCCC2C(=O)NCc2ccc(Cl)cc2)cc1 (configuration not stated),-4,3,-2,4,-3,-10,.,.
CC(Oc1ccc(Br)cc1)c1nc2c3ccccc3nc(=S)n2[nH]1 (configuration not stated),-18,-17,-1,83*,8,-6,89*,41
COc1ccc(NS(=O)(=O)c2ccc3c(c2)NC(=O)CCS3)cc1Cl,-12,-21,-3,60,5,-2,34,34
CCCNC(=O)C1(C)CCN1C(=O)Cc1ccc(C(C)(C)C)cc1 (configuration not stated),.,.,.,13,.,-6,.,.
COc1ccc(-c2coc3c(C(=O)NCC4CCOCC4)cccc23)c(C)c1,.,.,.,71*,.,-6,60,51
Cc1ccc(F)c(S(=O)(=O)NC(=O)C2(C)CCN2C(=O)c2ccc(C(F)(F)F)nc2C)c1 (configuration not stated),.,.,.,18,.,-2,.,.
O=S(=O)(Nc1ccc(Cl)cc1NS(=O)(=O)c1ccccc1)c1ccccc1,.,.,.,82*,.,-6,95*,65
COc1ccc(NC(=S)N(CCCN2CCOCC2)Cc2ccco2)cc1,3,9,-1,-7,-2,1,.,.
Cc1nc(C(N)=O)c(N)n1CCc1ccccc1,4,-2,1,9,-1,0,.,.
Cc1ccnc(NC(=O)CSc2cc(=O)n(C)c3ccccc23)c1,-3,-56,-2,67,-32,-3,89*,20
Cc1ccc(NC(=O)CSc2nnnn2-c2ccc3c(c2)OCO3)cc1C,1,12,2,91*,-7,6,100*,1
O=c1cc(-c2ccccc2)nc2c(-c3ccccc3)c(C(F)(F)F)[nH]n12,-6,-6,0,58,-19,-3,100*,77*
COc1cccc(-n2nnc3c(=O)n(Cc4cccc(C)c4)cnc32)c1,0,6,3,-27,9,6,.,.
Nc1ncnc2c1ncn2[C@@H]1O[C@H](CNC(=O)[C@@H]2CCCN2S(=O)(=O)c2ccc(F)cc2)[C@@H](O)[C@H]1O,.,17,.,-17,.,-6,.,.
OC1(c2cccc(C(F)(F)F)c2)CCN(c2ncnc3c2[nH]c2ccc(F)cc23)CC1,.,.,.,71*,.,-4,91*,71
CCN(CCn1cccn1)C(=O)CC1C(=O)NCCN1CCc1ccccc1 (configuration not stated),-2,2,1,-12,6,-2,.,.
CC(C)(C)OC(=O)C[C@H]1C/C=C\C[C@@H](CC(=O)NCCO)C(=O)NCCOC1=O,3,-8,.,-19,6,-5,.,.
O=c1c(Br)ccc(Br)cc1Br,.,.,.,71*,.,6,100*,46
Cc1[nH]c(C(=O)N/N=C/c2ccc(C(=O)O)cc2)c(C)c1C(=O)N/N=C/c1ccc(C(=O)O)cc1,-12,10,1,11,-9,-1,.,.
CCOC(=O)C1=C(COC(=O)CCNS(=O)(=O)c2ccc(NC(C)=O)cc2)NC(=O)NC1C (configuration not stated),0,-13,4,3,-10,3,.,.
CCOC(=O)CN(C)C(=O)C1CCCN1C(=O)OC(C)(C)C (configuration not stated),11,6,-3,-8,0,-2,.,.
CC(C)CC1NC(=O)N(CC(=O)Nc2ccc3c(c2)CCC3)C1=O (configuration not stated),5,0,-1,1,-7,-7,.,.
SMILES,GASC-1 inh,697 NFkB inh,NR2E3 ag-1,NR2E3 ag-2,Jurkat NFkB inh,GalR3 antag,NR2E3 ag confirm,VP16 counter
CCCCN(C)c1c(C)nc2ccc(C(=O)NCCOc3ccc(OC)cc3)cn12,.,.,.,49,.,.,94*,68
CC(C)c1ccc(CC(=O)N2CCC2(C)C(=O)Nc2cccc(C#N)c2)cc1 (configuration not stated),.,.,.,52,.,-6,17,30
Cc1ccc(NC(=O)C2CCN(S(=O)(=O)c3ccc4c(c3)NC(=O)C(C)S4)CC2)cc1C (configuration not stated),20,12,0,74*,12,1,93*,73*
Cc1ccc(-c2nc(NC(=O)CSc3nnnn3-c3ccccc3)ns2)cc1,13,10,4,73*,15,-1,100*,29
CCCOC(=O)c1ccc(NC(=O)CSC2=Nc3ccccc3C3CC=NN23)cc1 (configuration not stated),-2,0,0,-9,-12,-4,.,.
Cc1ccc(NC(=S)NCCSc2ccc(Cl)cc2)cc1,5,6,-2,1,10,-5,.,.
CN(c1ccccc1)S(=O)(=O)c1cccc(NC(=O)CN2C(=O)NC3(CCCCC3)C2=O)c1,.,5,4,0,7,-4,.,.
CCOc1cc(C2C3=C(CC(C)(C)CC3=O)N(C)C3=C2C(=O)CC(C)(C)C3)ccc1O,0,-10,3,-20,6,-11,.,.
O=C1CCCN1c1ccc(S(=O)(=O)Nc2cccnc2)cc1,-1,1,3,-7,2,0,.,.
COc1ccc(C(C)(C)C)cc1NC(=O)COC(=O)CSCc1c(C)noc1C,.,-30,.,5,-8,-6,.,.
CCOc1ccc2[nH]c3c(N4CCN(C(=O)c5ccco5)CC4)ncnc3c2c1,-2,31,-1,-14,-12,-5,.,.
S=c1nccc(-c2ccc3c(c2)CCO3)[nH]1,2,-14,1,-42,5,2,.,.

# Screens from PubChem.
